A word on the EC50: it is the midpoint of the concentration-response curve.

Calls of active or inactive are those of the source. The rule behind the calls is not given here.

Here are results for two compounds from ChEMBL document CHEMBL1138525 (J Med Chem, 2009).

The target of assay [1] is T1, P2Y purinoceptor 2 (Homo sapiens, UniProt P41231). The assay can be described thus: Agonist activity at N-terminal HA epitope-tagged human P2Y2 receptor expressed in human 1321N1 cells assessed as increase in intracellular calcium level at 100 µM. A general note: Calcium assays in cells follow changes in intracellular calcium, usually with a dye or a luminescent sensor.

The target of assay [2] is T1, P2Y purinoceptor 2. The assay can be described thus: Agonist activity at N-terminal HA epitope-tagged wild type 3 human P2Y2 receptor expressed in human 1321N1 cells assessed as increase in intracellular calcium level. It is filed as functional, cell-based. Put shortly:
(§1)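 Retrovirally transduced stable 1321N1 astrocytoma lines (wild-type lines of differing expression, or mutants) in suspension, loaded with Oregon Green BAPTA-1/AM for 1 h at room temperature. Cells were plated at 150000 per well in Krebs-HEPES pH 7.4 and held 20 min at 28 °C in the dark.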

Assay [3] concerns the target P2Y purinoceptor 2 (Homo sapiens, UniProt P41231, R272A). The assay can be described thus: Agonist activity at N-terminal HA epitope-tagged human P2Y2 receptor R272A mutant expressed in human 1321N1 cells assessed as increase in intracellular calcium level. It is filed as functional, cell-based. Put shortly: (§2)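 1321N1 astrocytoma cells stably expressing mutant receptor (retroviral transfection, G418 selection), loaded with Oregon Green BAPTA-1/AM in Krebs-HEPES pH 7.4 for 1 h at room temperature. Plated at 150000 cells/well and held 20 min at 28 °C in the dark. Efficacy relative to 100 µM carbachol.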

In assay [4] the test system is P2Y purinoceptor 2 (Homo sapiens), P41231 [R177A,R180A]. The assay can be described thus: Agonist activity at N-terminal HA epitope-tagged human P2Y2 receptor R177A_R180A double mutant expressed in human 1321N1 cells assessed as increase in intracellular calcium level relative to carbachol. It is filed as functional, cell-based. Put shortly: (§3)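 Retrovirally transduced stable 1321N1 astrocytoma lines (wild-type lines of differing expression, or mutants) in suspension, loaded with Oregon Green BAPTA-1/AM for 1 h at room temperature. Cells were plated at 150000 per well in Krebs-HEPES pH 7.4 and held 20 min at 28 °C in the dark. Agonist was then injected, with fluorescence read at ex 485/em 520 nm for 60 × 0.4 s.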

Assay [5] has as its system P2Y purinoceptor 2 (Homo sapiens), P41231 [UNDEFINED MUTATION]. The assay can be described thus: Ratio of EC50 for N-terminal HA epitope-tagged human P2Y2 receptor C278S mutant to EC50 for wild type 3 human P2Y2 receptor.
The target in assay [6] is P2Y purinoceptor 2 (Homo sapiens, UniProt P41231, C278S). Put plainly: Agonist activity at N-terminal HA epitope-tagged human P2Y2 receptor C278S mutant expressed in human 1321N1 cells assessed as increase in intracellular calcium level. It is filed as functional, cell-based. Summed up: as §2
Assay [7] concerns P2Y purinoceptor 2 (Homo sapiens), P41231 [R194H]. Put plainly: Agonist activity at N-terminal HA epitope-tagged human P2Y2 receptor R194H mutant expressed in human 1321N1 cells assessed as increase in intracellular calcium level relative to carbachol. Format: functional, cell-based. Put shortly:
as §3

The subject of assay [8] is P2Y purinoceptor 2 (Homo sapiens), P41231 [UNDEFINED MUTATION]. The assay can be described thus: Ratio of EC50 for N-terminal HA epitope-tagged human P2Y2 receptor Y114A mutant to EC50 for wild type 3 human P2Y2 receptor. Summed up:
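HA-tagged receptors (wild type or mutant) were stably expressed in 1321N1 astrocytoma cells via retrovirus. Cells were loaded with Oregon Green BAPTA-1/AM in Krebs-HEPES pH 7.4, then kept 20 min at 28 °C before agonist injection. Fluorescence was read at 520 nm (excitation 485 nm). […] Each mutant was compared with the wild-type line of similar expression.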

Assay [9] deals with P2Y purinoceptor 2 (Homo sapiens), P41231 [S296A]. The assay can be described thus: Agonist activity at N-terminal HA epitope-tagged human P2Y2 receptor S296A mutant expressed in human 1321N1 cells assessed as increase in intracellular calcium level relative to carbachol. Format: functional, cell-based. Summed up: as §3
Assay [10] deals with T1, P2Y purinoceptor 2. The assay can be described thus: Agonist activity at N-terminal HA epitope-tagged wild type human P2Y2 receptor expressed in human 1321N1 cells assessed as increase in intracellular calcium level. Format: functional, cell-based. Summed up:
as §3

Assay [11] addresses P2Y purinoceptor 2 (Homo sapiens, UniProt P41231, S296A). Put plainly: Agonist activity at N-terminal HA epitope-tagged human P2Y2 receptor S296A mutant expressed in human 1321N1 cells assessed as increase in intracellular calcium level. It is filed as functional, cell-based. Summed up:
as §1

The subject of assay [12] is P2Y purinoceptor 2 (Homo sapiens), P41231 [UNDEFINED MUTATION]. Put plainly: Ratio of EC50 for N-terminal HA epitope-tagged human P2Y2 receptor R177A_R180A double mutant to EC50 for wild type 4 human P2Y2 receptor.
Assay [13] has as its target P2Y purinoceptor 2 (Homo sapiens, UniProt P41231, Y198A). The assay can be described thus: Agonist activity at N-terminal HA epitope-tagged human P2Y2 receptor Y198A mutant expressed in human 1321N1 cells assessed as increase in intracellular calcium level. Format: functional, cell-based. Summed up: as §2
Assay [14] deals with T1, P2Y purinoceptor 2. The assay can be described thus: Agonist activity at N-terminal HA epitope-tagged wild type 4 human P2Y2 receptor expressed in human 1321N1 cells assessed as increase in intracellular calcium level relative to carbachol. Format: functional, cell-based. Put shortly:
as §3

Assay [15] deals with P2Y purinoceptor 2 (Homo sapiens), P41231 [R272A]. Put plainly: Agonist activity at N-terminal HA epitope-tagged human P2Y2 receptor R272A mutant expressed in human 1321N1 cells assessed as increase in intracellular calcium level relative to carbachol. Format: functional, cell-based. Put shortly:
as §3

Assay [16] concerns the target P2Y purinoceptor 2 (Homo sapiens, UniProt P41231, R180A). Put plainly: Agonist activity at N-terminal HA epitope-tagged human P2Y2 receptor R180A mutant expressed in human 1321N1 cells assessed as increase in intracellular calcium level. It is filed as functional, cell-based. Put shortly: as §2
For assay [17], the system named is P2Y purinoceptor 2 (Homo sapiens), P41231 [UNDEFINED MUTATION]. The assay can be described thus: Ratio of EC50 for N-terminal HA epitope-tagged human P2Y2 receptor Y118A mutant to EC50 for wild type 3 human P2Y2 receptor.
Assay [18] concerns P2Y purinoceptor 2 (Homo sapiens), P41231 [R180A]. Put plainly: Agonist activity at N-terminal HA epitope-tagged human P2Y2 receptor R180A mutant expressed in human 1321N1 cells assessed as increase in intracellular calcium level relative to carbachol. Format: functional, cell-based. Summed up: as §3
In assay [19] the target is P2Y purinoceptor 2 (Homo sapiens, UniProt P41231, Y118A). Put plainly: Agonist activity at N-terminal HA epitope-tagged human P2Y2 receptor Y118A mutant expressed in human 1321N1 cells assessed as increase in intracellular calcium level. It is filed as functional, cell-based. Summed up: as §2
In assay [20] the test system is P2Y purinoceptor 2 (Homo sapiens), P41231 [Y118A]. Put plainly: Agonist activity at N-terminal HA epitope-tagged human P2Y2 receptor Y118A mutant expressed in human 1321N1 cells assessed as increase in intracellular calcium level relative to carbachol. It is filed as functional, cell-based. Summed up: as §3
Assay [21] has as its target P2Y purinoceptor 2 (Homo sapiens, UniProt P41231, R177A/R180A). The assay can be described thus: Agonist activity at N-terminal HA epitope-tagged human P2Y2 receptor R177A_R180A double mutant expressed in human 1321N1 cells assessed as increase in intracellular calcium level. Format: functional, cell-based. Put shortly: as §2
The subject of assay [22] is P2Y purinoceptor 2 (Homo sapiens), P41231 [R177A]. Put plainly: Agonist activity at N-terminal HA epitope-tagged human P2Y2 receptor R177A mutant expressed in human 1321N1 cells assessed as increase in intracellular calcium level relative to carbachol. Format: functional, cell-based. Summed up: as §3
In assay [23] the target is P2Y purinoceptor 2 (Homo sapiens, UniProt P41231, R194H). The assay can be described thus: Agonist activity at N-terminal HA epitope-tagged human P2Y2 receptor R194H mutant expressed in human 1321N1 cells assessed as increase in intracellular calcium level. Format: functional, cell-based. Summed up: as §2
In assay [24] the target is P2Y purinoceptor 2 (Homo sapiens, UniProt P41231, Y114A). Put plainly: Agonist activity at N-terminal HA epitope-tagged human P2Y2 receptor Y114A mutant expressed in human 1321N1 cells assessed as increase in intracellular calcium level. Format: functional, cell-based. Put shortly:
as §2

Assay [25] relates to P2Y purinoceptor 2 (Homo sapiens), P41231 [Y114A]. Put plainly: Agonist activity at N-terminal HA epitope-tagged human P2Y2 receptor Y114A mutant expressed in human 1321N1 cells assessed as increase in intracellular calcium level relative to carbachol. Format: functional, cell-based. Summed up:
as §3

In assay [26] the test system is P2Y purinoceptor 2 (Homo sapiens), P41231 [Y198A]. The assay can be described thus: Agonist activity at N-terminal HA epitope-tagged human P2Y2 receptor Y198A mutant expressed in human 1321N1 cells assessed as increase in intracellular calcium level relative to carbachol. It is filed as functional, cell-based. Put shortly: as §3
In assay [27] the target is T1, P2Y purinoceptor 2. Put plainly: Agonist activity at N-terminal HA epitope-tagged wild type 3 human P2Y2 receptor expressed in human 1321N1 cells assessed as increase in intracellular calcium level relative to carbachol. It is filed as functional, cell-based. Put shortly:
as §3

Assay [28] concerns P2Y purinoceptor 2 (Homo sapiens), P41231 [C278S]. The assay can be described thus: Agonist activity at N-terminal HA epitope-tagged human P2Y2 receptor C278S mutant expressed in human 1321N1 cells assessed as increase in intracellular calcium level relative to carbachol. It is filed as functional, cell-based. Summed up: as §3
The target in assay [29] is T1, P2Y purinoceptor 2. Put plainly: Agonist activity at N-terminal HA epitope-tagged wild type 4 human P2Y2 receptor expressed in human 1321N1 cells assessed as increase in intracellular calcium level. Format: functional, cell-based. Put shortly: as §1
Assay [30] concerns the target P2Y purinoceptor 2 (Homo sapiens, UniProt P41231, R177A). Put plainly: Agonist activity at N-terminal HA epitope-tagged human P2Y2 receptor R177A mutant expressed in human 1321N1 cells assessed as increase in intracellular calcium level. It is filed as functional, cell-based. Summed up: as §2

T1 sequence (P41231 whole entry): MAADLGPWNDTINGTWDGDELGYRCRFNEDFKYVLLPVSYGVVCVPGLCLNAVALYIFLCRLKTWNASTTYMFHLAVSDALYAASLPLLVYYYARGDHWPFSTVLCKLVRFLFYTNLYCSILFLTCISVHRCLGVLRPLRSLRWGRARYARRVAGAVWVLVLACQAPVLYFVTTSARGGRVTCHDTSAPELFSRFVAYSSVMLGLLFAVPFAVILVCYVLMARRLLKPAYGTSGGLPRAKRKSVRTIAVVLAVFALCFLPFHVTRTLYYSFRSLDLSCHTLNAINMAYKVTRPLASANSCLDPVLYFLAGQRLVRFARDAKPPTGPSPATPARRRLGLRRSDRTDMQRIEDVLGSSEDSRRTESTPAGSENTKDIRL
Chain of P2Y purinoceptor 2 (Homo sapiens), P41231 [UNDEFINED MUTATION] (P41231 whole entry, looked up, stated change not applied): as the sequence (P41231 whole entry) above
Chain of P2Y purinoceptor 2 (Homo sapiens, UniProt P41231, Y118A) (P41231 whole entry Y118A): as the sequence (P41231 whole entry) above, with Y118A counted along it
Chain of P2Y purinoceptor 2 (Homo sapiens), P41231 [Y118A] (P41231 whole entry Y118A): as the sequence (P41231 whole entry) above, with Y118A counted along it
Chain of P2Y purinoceptor 2 (Homo sapiens), P41231 [R177A] (P41231 whole entry R177A): as the sequence (P41231 whole entry) above, with R177A counted along it
Chain of P2Y purinoceptor 2 (Homo sapiens, UniProt P41231, R177A) (P41231 whole entry R177A): as the sequence (P41231 whole entry) above, with R177A counted along it
Chain of P2Y purinoceptor 2 (Homo sapiens), P41231 [S296A] (P41231 whole entry S296A): as the sequence (P41231 whole entry) above, with S296A counted along it
Chain of P2Y purinoceptor 2 (Homo sapiens, UniProt P41231, S296A) (P41231 whole entry S296A): as the sequence (P41231 whole entry) above, with S296A counted along it
Chain of P2Y purinoceptor 2 (Homo sapiens, UniProt P41231, R272A) (P41231 whole entry R272A): as the sequence (P41231 whole entry) above, with R272A counted along it
Chain of P2Y purinoceptor 2 (Homo sapiens), P41231 [R272A] (P41231 whole entry R272A): as the sequence (P41231 whole entry) above, with R272A counted along it
Chain of P2Y purinoceptor 2 (Homo sapiens, UniProt P41231, C278S) (P41231 whole entry C278S): as the sequence (P41231 whole entry) above, with C278S counted along it
Chain of P2Y purinoceptor 2 (Homo sapiens), P41231 [C278S] (P41231 whole entry C278S): as the sequence (P41231 whole entry) above, with C278S counted along it
Chain of P2Y purinoceptor 2 (Homo sapiens), P41231 [R194H] (P41231 whole entry R194H): as the sequence (P41231 whole entry) above, with R194H counted along it
Chain of P2Y purinoceptor 2 (Homo sapiens, UniProt P41231, R194H) (P41231 whole entry R194H): as the sequence (P41231 whole entry) above, with R194H counted along it
Chain of P2Y purinoceptor 2 (Homo sapiens, UniProt P41231, Y114A) (P41231 whole entry Y114A): as the sequence (P41231 whole entry) above, with Y114A counted along it
Chain of P2Y purinoceptor 2 (Homo sapiens), P41231 [Y114A] (P41231 whole entry Y114A): as the sequence (P41231 whole entry) above, with Y114A counted along it
Chain of P2Y purinoceptor 2 (Homo sapiens), P41231 [R177A,R180A] (P41231 whole entry R177A/R180A): as the sequence (P41231 whole entry) above, with R177A, R180A counted along it
Chain of P2Y purinoceptor 2 (Homo sapiens, UniProt P41231, R177A/R180A) (P41231 whole entry R177A/R180A): as the sequence (P41231 whole entry) above, with R177A, R180A counted along it
Chain of P2Y purinoceptor 2 (Homo sapiens, UniProt P41231, R180A) (P41231 whole entry R180A): as the sequence (P41231 whole entry) above, with R180A counted along it
Chain of P2Y purinoceptor 2 (Homo sapiens), P41231 [R180A] (P41231 whole entry R180A): as the sequence (P41231 whole entry) above, with R180A counted along it
Chain of P2Y purinoceptor 2 (Homo sapiens, UniProt P41231, Y198A) (P41231 whole entry Y198A): as the sequence (P41231 whole entry) above, with Y198A counted along it
Chain of P2Y purinoceptor 2 (Homo sapiens), P41231 [Y198A] (P41231 whole entry Y198A): as the sequence (P41231 whole entry) above, with Y198A counted along it

For the compound `C[N+](C)(C)CCOC(N)=O`, the outcome at P2Y purinoceptor 2 [1] was Active.

For the compound `Nc1ncnc2c1ncn2[C@@H]1O[C@H](COP(=O)(O)OP(=O)(O)OP(=O)(O)O)[C@@H](O)[C@H]1O` [ADENOSINE TRIPHOSPHATE], the concentration giving a half-maximal response (EC50) on P2Y purinoceptor 2 [2] is 95.8 nM; at P2Y purinoceptor 2 [3], 11700 nM; at P2Y purinoceptor 2 [6], 1000 nM; at P2Y purinoceptor 2 [11], > 300000 nM; at P2Y purinoceptor 2 [13], 120 nM; on P2Y purinoceptor 2 [16], 237 nM. Further, the concentration giving a half-maximal response (EC50) on P2Y purinoceptor 2 [19] turned out to be 299 nM; on P2Y purinoceptor 2 [21] it was 239 nM; at P2Y purinoceptor 2 [23], 111 nM; at P2Y purinoceptor 2 [24], 30.1 nM; on P2Y purinoceptor 2 [29], 63.1 nM; on P2Y purinoceptor 2 [30], 183 nM. Also, the Efficacy was 104% in [4]; 130% in [7]; 5% in assay [9]; 110% at P2Y purinoceptor 2 [14]; 87% in [15]; 115% in assay [18]. The Efficacy in assay [20] is 41%; in assay [22], 117%; in [25], 87%; in assay [26], 126%; on P2Y purinoceptor 2 [27], 92%; in assay [28], 97%. Further, the Ratio EC50 worked out at 10 in [5], 2 in [8], 4 in [12] and 3 in assay [17]. Further, the Activity entry on P2Y purinoceptor 2 [10] was “Dose-dependent effect”.
